Screens (PubChem)
LMPTP block = LMPTP phosphatase inhibitors, primary screen, biochemical, fluorescence intensity, uHTS | recombinant LMPTP-A, OMFP fluorogenic substrate | inhibition, % at 20 µM | actives 0.22% (n = 360,000) | AID 651560, 2012;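 active = compounds that cut the enzyme signal by at least half of the control window in the single-dose screen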;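 also: plate controls were DMSO wells with enzyme plus substrate for no effect and substrate without enzyme for full effect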
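Test system: LMPTP-A phosphatase enzyme. Amount: LMPTP-A at 0.625 nM final in the reaction. Reagent: OMFP substrate, 400 µM final. Times: 50 min at room temperature. Signal: endpoint fluorescence intensity from OMFP dephosphorylation. Read-out basis: % inhibition. Benchmarks: no-enzyme and uninhibited controls.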
DNMT1 inh = human DNMT1 methyltransferase inhibitors, primary screen, biochemical, molecular beacon, fluorescence, HinP1I cleavage, uHTS | DNA (cytosine-5)-methyltransferase 1 (Homo sapiens), P26358 | inhibition (reported as % activation of signal), % at 10 µM | actives 0.83% (n = 360,000) | AID 588458, 2011; in the data active = inhibition above about 50%
STEP inh = STEP phosphatase inhibitors, primary screen, biochemical, fluorescence intensity, uHTS; Tyrosine-protein phosphatase non-receptor type 5 (Homo sapiens), P54829; recombinant STEP, OMFP fluorogenic substrate; inhibition, % at 20 µM; actives 0.25% (n = 360,000);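 active = inhibition at 20 µM, scaled per plate between control wells, above about 37%, limit read from the data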;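 also: 0% = DMSO with enzyme and substrate and 100% = substrate only without enzyme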
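Material: STEP (striatal-enriched tyrosine phosphatase) enzyme, cell-free | Medium: 50 mM Bis-Tris pH 6.0 with 2.5 mM DTT and 0.005% Tween 20 | Read-out: Percent inhibition scaled to no-enzyme and uninhibited-enzyme controls, plate-pattern corrected | Signal: Fluorescence read at 480 nm ex / 540 nm em | Times: 20 min reaction, room temperature, in the dark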
Scp1 inh = Scp-1 phosphatase inhibitors, primary screen, biochemical, colorimetric, uHTS; Carboxy-terminal domain RNA polymerase II polypeptide A small phosphatase 1 (Homo …; Recombinant Scp1, phosphopeptide, malachite green phosphate absorbance; inhibition, % at 20 µM; actives 0.88% (n = 340,000);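 active = inhibition above about 50% at 20 µM, limit read from the data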;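 also: plate controls were DMSO wells with enzyme for no effect and wells lacking enzyme for full effect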
Target sequence (Q9GZU7 76-261 limits assumed): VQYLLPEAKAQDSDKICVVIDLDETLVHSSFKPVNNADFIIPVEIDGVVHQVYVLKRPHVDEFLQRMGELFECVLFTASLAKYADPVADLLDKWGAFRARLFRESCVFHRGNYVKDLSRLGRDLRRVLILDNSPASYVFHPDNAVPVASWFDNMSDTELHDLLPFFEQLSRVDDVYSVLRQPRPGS
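Test system: SCP-1 phosphatase catalytic domain, residues 76-261; measured by: colorimetric phosphate reagent with accelerator and stabiliser, absorbance at 630 nm; timing: enzyme reaction 45 min at room temperature, colour 5 min, stabilisation 30 min; also added: Phosphorylated 17-residue peptide substrate; compound dosing: one concentration, 20 µM, with 1.0% DMSO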
SUMO1-SIM PPI = modulators of SUMO1 protein-protein interactions, primary screen, biochemical, uHTS; inhibition, % at 20 µM; SUMO1 binding to a labelled peptide, TR-FRET, 1 h; actives 0.33% (n = 360,000); Small ubiquitin-related modifier 1 (Homo sapiens), P63165; AID 602429, 2012; in the data active = inhibition above about 37%
Target sequence (P63165 whole entry, looked up): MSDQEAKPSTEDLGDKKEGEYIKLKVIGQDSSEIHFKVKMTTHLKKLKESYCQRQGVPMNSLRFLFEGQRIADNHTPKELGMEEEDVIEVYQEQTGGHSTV
Casp6 inh = human caspase-6 inhibitors, primary screen, biochemical, VEID-R110 fluorescence, single point, set 2 | P55212 | purified caspase-6, Z-VEID-R110 cleavage fluorescence | inhibition, % at 12.5 µM | actives 0.53% (n = 350,000);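 active = mean inhibition across replicates at least about 35%, with every replicate also reaching that limit, limit read from the data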;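 also: 0% = median of neutral control wells and 100% = no fluorescence left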
Target sequence (P55212 24-179 limits assumed): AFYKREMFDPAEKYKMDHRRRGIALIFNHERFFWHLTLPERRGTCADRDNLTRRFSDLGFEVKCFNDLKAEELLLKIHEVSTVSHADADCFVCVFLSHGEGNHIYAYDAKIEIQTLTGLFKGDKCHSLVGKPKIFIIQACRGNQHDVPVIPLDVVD
Target sequence (P55212 194-293 limits assumed): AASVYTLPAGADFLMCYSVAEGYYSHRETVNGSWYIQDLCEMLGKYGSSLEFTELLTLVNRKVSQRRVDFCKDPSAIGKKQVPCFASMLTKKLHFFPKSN
Scp1 confirm = Scp-1 phosphatase inhibitors, retest, confirmation, biochemical, colorimetric, single concentration. shares compounds with Scp1 inh. recombinant SCP-1 catalytic domain, phosphate release, malachite green absorbance. inhibition, % at 20 µM. actives 61% (n = 2,500);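 also: plate controls were DMSO with enzyme for no effect and buffer wells lacking enzyme for full effect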
Scp-1 MG ctr = colorimetric readout interference by compounds, confirmation, artefact control for Scp-1 inhibitor project, biochemical, single concentration; shares compounds with Scp1 inh; Colorimetric interference counterscreen, malachite green absorbance 630 nm; apparent inhibition (interference), % at 20 µM; 2,500 tested, under 10 active;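 also: compounds added after enzyme reaction finished so only phosphate colour detection is probed; plate controls were DMSO wells with completed Scp-1 reaction for no effect and substrate wells lacking enzyme for full effect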
Scp-1 Tm shift = Scp-1 binding by thermal shift, confirmation, orthogonal assay for Scp-1 inhibitor project, biophysical, differential scanning fluorimetry; AID 540329, 2011; actives 25% (n = 1,500); shares compounds with Scp1 inh; Recombinant SCP1, Sypro Orange thermal shift Tm; thermal shift relative to vanadate control, % at 40 µM;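 active = substances whose mean melting-temperature shift, as a percentage of the reference inhibitor's shift, reaches about 5.3%, limit read from the data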;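 also: 0% = Tm of DMSO wells and 100% = Tm with sodium orthovanadate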
Starred values were filed as active, the others as inactive; / = not tested or not shown. Sampled rows, rich in hits. Any-hit rate of the full collection: about 1.7%.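 The calls were made as follows, unless noted: active = inhibition of at least 30% at 20 µM; inactive = the rest.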

SMILES	LMPTP block	DNMT1 inh	STEP inh	Scp1 inh	SUMO1-SIM PPI	Casp6 inh	Scp1 confirm	Scp-1 MG ctr	others
COC(=O)C1=C(C)N(CCCC(=O)O)C(=O)NC1c1ccc2c(c1)OCO2 (stereo unspecified)	0	5	2	-6	2	2	/	/
Cc1ccc(NC2=CC(=O)C(=O)c3ccccc32)cc1	3	14	4	0	-2	/	/	/
Cc1ccccc1CNC(=O)CN1C(=O)c2ccccc2S1(=O)=O	0	-2	0	2	-1	0	/	/
COc1ccc(OC)c(NC(=S)N2CCN(c3ccccn3)CC2)c1	1	2	17	5	-2	/	/	/
CC(=O)N(CCCCN1C(=O)c2ccccc2C1=O)c1ccc(C)cc1	-1	4	3	-7	27	/	/	/
CCN(c1ccccc1)S(=O)(=O)c1ccc2[nH]cc(C(=O)N3CCOCC3)c(=O)c2c1	0	14	13	52*	-2	/	40*	-4	Scp-1 Tm shift=-5
COc1ccc2c(-c3ccccc3)cc3nnnn3c2c1	0	0	0	-7	-3	-3	/	/
COc1ccccc1C(C)Nc1nc(-c2cccnc2)nc2ccccc12 (stereo unspecified)	14	-5	1	61*	15	-1	-8	-13
COc1ccc(NC(=O)C(C)N2C(=O)c3ccccc3C2=O)c(OC)c1 (stereo unspecified)	0	3	0	-11	2	1	/	/
CCOn1c(=O)c(-c2cccc3ccccc23)[n+]([O-])c2ccccc21	-1	-2	-3	58*	-13	8	-24	-22
Cc1ccccc1-c1nc(CN2CCC(C(=O)N3CCC(C(N)=O)CC3)CC2)c(C)o1	-3	-5	-1	-11	5	-1	/	/
COc1c2occc2c(OC)c2c(=O)cc(C)oc12	-1	5	-3	1	-3	2	/	/
O=[N+]([O-])c1cccc(-c2c(-c3ccccc3)ncc3cc(F)ccc23)c1	1	-4	4	1	-17	1	/	/
CNC[C@H]1Oc2ccc(NC(=O)Nc3c(C)noc3C)cc2CC(=O)N([C@H](C)CO)C[C@@H]1C	/	/	/	/	/	4	/	/
CCCOC(=O)c1ccc(OCC(O)CN2C(=O)NC(C)(C)C2=O)cc1 (stereo unspecified)	0	1	-1	65*	-3	/	-8	-7
Cc1c(C(=O)O)cccc1-n1c(C)cc(C=O)c1C	0	46	6	56*	-2	9	44*	-14	Scp-1 Tm shift=-5
COc1ccc(NC(=S)N(CCN2CCOCC2)C2CCN(C(C)=O)CC2)cc1Cl	-2	2	16	6	5	2	/	/
O=C(O)c1ccccc1Nc1ccc(OC(F)F)cc1	-1	-2	3	-7	1	-3	/	/
CCCc1cc(C(=O)NCCc2ccc(OC)c(OC)c2)no1	-2	1	-3	-1	-1	3	/	/
CSc1nnc(-c2ccc(NC(=O)CCc3ccccc3)cc2)n1C	-2	8	-4	102*	1	/	-5	-16
C[N+]1(CC(=O)OCCCc2ccccc2)CCOCC1	-2	2	-5	100*	-1	/	80*	-17	Scp-1 Tm shift=-10
C[C@H]1CCCCO[C@H](CN(C)C(=O)Nc2ccccc2)[C@@H](C)CN([C@@H](C)CO)C(=O)c2cc(NC(=O)Cc3ccccc3)ccc2O1	/	/	/	/	/	3	/	/
CCc1ccc(NC(=O)NCc2ccccn2)cc1	-1	1	-3	-8	4	3	/	/
CSc1ccccc1NC(=O)c1cc2ncc(Br)cn2n1	2	22	3	60*	-5	16	50*	-13	Scp-1 Tm shift=-3
Cc1cc(OCC(=O)OCC(=O)N2c3ccccc3NC(=O)C2(C)C)ccc1Cl	7	33	-1	60*	9	14	57*	-19	Scp-1 Tm shift=1
SMILES	LMPTP block	DNMT1 inh	STEP inh	Scp1 inh	SUMO1-SIM PPI	Casp6 inh	Scp1 confirm	Scp-1 MG ctr	others
CCC(C)c1ccc(NC(=O)C2CCN(c3ccc(C(F)(F)F)cn3)CC2)cc1 (stereo unspecified)	-1	10	-1	0	0	/	/	/
O=C(NCc1ccccn1)C1CCN(S(=O)(=O)c2cnc[nH]2)CC1	1	0	-3	60*	0	22	33*	-13	Scp-1 Tm shift=-5
O=C(/C=C\Nc1ccc2c(c1)OCO2)c1ccc(Cl)s1	63*	8	2	91*	-7	-5	75*	0	Scp-1 Tm shift=0
Cn1c(=O)c(C(=O)CN2CCc3ccccc32)c(N)n(Cc2ccccc2)c1=O	1	-24	3	-6	-1	/	/	/
CCc1nn2c(=O)cc(COc3ccc(NC(=O)c4ccco4)cc3)nc2s1	1	1	-2	8	4	2	/	/
CCC(CO)N=CC1=C(O)CC(C)(C)CC1=O (stereo unspecified)	1	4	2	4	1	/	/	/
COc1ccnc(CSC(N)=Nc2ccccc2C(F)(F)F)c1	1	2	-1	0	1	7	/	/
Cc1nc(-n2cc(F)c(=O)[nH]c2=O)c2nc(C)oc2n1	-2	1	-1	-7	0	/	/	/
